# Test results from ChEMBL document CHEMBL2311431, “Synthesis and biological evaluation of some 5-arylidene-2-(1,3-thiazol-2-ylimino)-1,3-thiazolidin-4-ones as dual anti-inflammatory/antimicrobial agents” (Bioorg Med Chem, 2013).
# Columns and labels:
# Mus musculus [1] = assay: Acute toxicity in AKR mouse up to 0.5 mmol/kg, ip; assay type: organism-based; settings: in vivo
# Mus musculus [2] = assay: Antiinflammatory activity in AKR mouse assessed as inhibition of carrageenan-induced paw edema at 0.01 mmol/kg, ip measured after 3.5 hrs of carrageenan-challenge; assay type: functional
# Method in brief: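 AKR mice of both sexes (pregnant females excluded), 6-10 per group, fasted during the experiment. Edema induced by intradermal 0.05 mL of 2% carrageenin into the right hind paw. Compound given at 0.01 mmol/kg ip, suspended in water with Tween-80, at the same time as carrageenin.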
# [3] = molecular target: T1, Prostaglandin G/H synthase 1 (Ovis aries) (UniProt P05979); assay: Inhibition of ovine COX1 assessed as inhibition of PGF2a production by enzyme immunoassay; set-up: concentration or dose not given beside the values; settings: concentration not given here
# T1 sequence (whole entry): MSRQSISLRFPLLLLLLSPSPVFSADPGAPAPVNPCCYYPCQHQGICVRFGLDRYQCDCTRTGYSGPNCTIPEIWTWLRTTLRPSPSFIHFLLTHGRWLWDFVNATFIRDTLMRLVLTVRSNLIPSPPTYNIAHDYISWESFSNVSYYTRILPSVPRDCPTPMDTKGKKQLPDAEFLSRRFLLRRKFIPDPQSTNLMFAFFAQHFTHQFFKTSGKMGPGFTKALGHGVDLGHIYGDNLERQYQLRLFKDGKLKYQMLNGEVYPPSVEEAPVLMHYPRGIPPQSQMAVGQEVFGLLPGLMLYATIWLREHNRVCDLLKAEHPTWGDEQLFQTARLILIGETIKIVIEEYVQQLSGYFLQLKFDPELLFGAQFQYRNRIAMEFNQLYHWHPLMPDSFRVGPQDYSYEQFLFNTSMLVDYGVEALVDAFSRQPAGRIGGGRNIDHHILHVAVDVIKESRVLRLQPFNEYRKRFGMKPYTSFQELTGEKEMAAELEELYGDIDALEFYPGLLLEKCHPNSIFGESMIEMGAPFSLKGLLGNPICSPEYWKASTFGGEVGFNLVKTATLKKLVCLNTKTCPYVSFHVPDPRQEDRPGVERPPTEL
# Method in brief: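 Ovine COX-1 from a commercial screening kit, tested with 0.1 µM arachidonic acid, which is below the saturating level. COX-derived PGH2 is reduced by SnCl2 to PGF2a, quantified by enzyme immunoassay with a broad prostaglandin antibody. At least triplicate.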
# [4] = (§1) Inhibition of soybean lipoxygenase assessed as inhibition of sodium linolate conversion to 13-hydroperoxylinoleic acid after 4 mins by spectrophotometry; set-up: species or system Glycine max; settings: read-out: IC50
# Glycine max = assay: as §1
# Aspergillus niger [5] = assay: Fungicidal activity against Aspergillus niger ATCC 6275 after 72 hrs by serial subcultivation method; assay type: functional; settings: ATCC 6275, 72 h
# Aspergillus niger [6] = assay: Antifungal activity against Aspergillus niger ATCC 6275 after 72 hrs by serial dilution technique; assay type: functional; settings: ATCC 6275, 72 h
# Method in brief: (§2)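 Serial dilution in malt broth; compounds from 1 mg/ml stocks in 5% DMSO; 72 h at 28 °C. MIC is the lowest concentration with no visible growth under a binocular microscope. Run in duplicate, repeated three times.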
# Aspergillus fumigatus [7] = assay: Fungicidal activity against Aspergillus fumigatus after 72 hrs by serial subcultivation method; assay type: functional
# Aspergillus flavus [8] = assay: Fungicidal activity against Aspergillus flavus ATCC 9643 after 72 hrs by serial subcultivation method; assay type: functional; settings: ATCC 9643, 72 h
# Trichoderma viride [9] = assay: Fungicidal activity against Trichoderma viride IAM 5061 after 72 hrs by serial subcultivation method; assay type: functional; settings: IAM 5061, 72 h
# Penicillium ochrochloron [10] = assay: Fungicidal activity against Penicillium ochrochloron ATCC 9112 after 72 hrs by serial subcultivation method; assay type: functional; settings: ATCC 9112, 72 h
# Aspergillus flavus [11] = assay: Antifungal activity against Aspergillus flavus ATCC 9643 after 72 hrs by serial dilution technique; assay type: functional; settings: ATCC 9643, 72 h; method in brief: as §2
# Talaromyces funiculosus [12] = assay: Fungicidal activity against Penicillium funiculosum ATCC 36839 after 72 hrs by serial subcultivation method; assay type: functional; settings: ATCC 36839, 72 h
# Aspergillus fumigatus [13] = assay: Antifungal activity against Aspergillus fumigatus after 72 hrs by serial dilution technique; assay type: functional; method in brief: as §2
# Trichoderma viride [14] = assay: Antifungal activity against Trichoderma viride IAM 5061 after 72 hrs by serial dilution technique; assay type: functional; settings: IAM 5061, 72 h; method in brief: as §2
# Penicillium ochrochloron [15] = assay: Antifungal activity against Penicillium ochrochloron ATCC 9112 after 72 hrs by serial dilution technique; assay type: functional; settings: ATCC 9112, 72 h; method in brief: as §2
# Talaromyces funiculosus [16] = assay: Antifungal activity against Penicillium funiculosum ATCC 36839 after 72 hrs by serial dilution technique; assay type: functional; settings: ATCC 36839, 72 h; method in brief: as §2
# Escherichia coli [17] = assay: Bactericidal activity against Escherichia coli ATCC 35210 after 72 hrs by serial subcultivation method; assay type: functional; settings: ATCC 35210, 72 h
# Pseudomonas aeruginosa [18] = assay: Bactericidal activity against Pseudomonas aeruginosa ATCC 27853 after 72 hrs by serial subcultivation method; assay type: functional; settings: ATCC 27853, 72 h
# Listeria monocytogenes [19] = assay: Bactericidal activity against Listeria monocytogenes NCTC 7973 after 72 hrs by serial subcultivation method; assay type: functional; settings: NCTC 7973, 72 h
# Bacillus cereus [20] = assay: Bactericidal activity against Bacillus cereus clinical isolate after 72 hrs by serial subcultivation method; assay type: functional
# Micrococcus flavus [21] = assay: Bactericidal activity against Micrococcus flavus ATCC 10240 after 72 hrs by serial subcultivation method; assay type: functional; settings: ATCC 10240, 72 h
# Staphylococcus aureus [22] = assay: Bactericidal activity against Staphylococcus aureus ATCC 6538 after 72 hrs by serial subcultivation method; assay type: functional; settings: ATCC 6538, 72 h
# Escherichia coli [23] = assay: Antibacterial activity against Escherichia coli ATCC 35210 after 24 hr by microdilution test; assay type: functional; settings: ATCC 35210, 24 h
# Method in brief: (§3)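 Broth microdilution in LB medium, about 1.0×10^4 cfu per well; compounds from 1 mg/ml stocks in 5% DMSO. Incubated 24 h. MIC is the lowest concentration with no visible growth under a binocular microscope. Run in duplicate, repeated three times.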
# Listeria monocytogenes [24] = assay: Antibacterial activity against Listeria monocytogenes NCTC 7973 after 24 hr by microdilution test; assay type: functional; settings: NCTC 7973, 24 h; method in brief: as §3
# Pseudomonas aeruginosa [25] = assay: Antibacterial activity against Pseudomonas aeruginosa ATCC 27853 after 24 hr by microdilution test; assay type: functional; settings: ATCC 27853, 24 h; method in brief: as §3
# Micrococcus flavus [26] = assay: Antibacterial activity against Micrococcus flavus ATCC 10240 after 24 hr by microdilution test; assay type: functional; settings: ATCC 10240, 24 h; method in brief: as §3
# Bacillus cereus [27] = assay: Antibacterial activity against Bacillus cereus clinical isolate after 24 hr by microdilution test; assay type: functional; method in brief: as §3
# Staphylococcus aureus [28] = assay: Antibacterial activity against Staphylococcus aureus ATCC 6538 after 24 hr by microdilution test; assay type: functional; settings: ATCC 6538, 24 h; method in brief: as §3
Structure (SMILES),Activity (Mus musculus [1]),inhibition in vivo at 10 µmol/kg (Mus musculus [2]),inhibition [3],IC50 [4],MFC (Aspergillus niger [5]),MIC (Aspergillus niger [6]),MFC (Aspergillus fumigatus [7]),MFC (Aspergillus flavus [8]),MFC (Trichoderma viride [9]),MFC (Penicillium ochrochloron [10]),MIC (Aspergillus flavus [11]),MFC (Talaromyces funiculosus [12]),MIC (Aspergillus fumigatus [13]),MIC (Trichoderma viride [14]),MIC (Penicillium ochrochloron [15]),MIC (Talaromyces funiculosus [16]),MBC (Escherichia coli [17]),MBC (Pseudomonas aeruginosa [18]),MBC (Listeria monocytogenes [19]),MBC (Bacillus cereus [20]),further results
O=C1N/C(=N\c2nccs2)S/C1=C\c1cccc(Br)c1,Non-toxic,42.7%,2%,> 150 µM,25.6 µM,18 µM,25.6 µM,25.6 µM,22 µM,22 µM,22 µM,22 µM,18 µM,18 µM,18 µM,18 µM,25.6 µM,25.6 µM,18.3 µM,29.2 µM,inhibition (Glycine max): 34%; MBC (Micrococcus flavus [21]): 25.6 µM; MBC (Staphylococcus aureus [22]): 14.4 µM; MIC (Escherichia coli [23]): 14.6 µM; MIC (Listeria monocytogenes [24]): 14.4 µM; MIC (Pseudomonas aeruginosa [25]): 14.6 µM; MIC (Micrococcus flavus [26]): 18.3 µM; MIC (Bacillus cereus [27]): 25.6 µM; MIC (Staphylococcus aureus [28]): 7.3 µM
O=C1N/C(=N\c2nc(-c3ccccc3)cs2)S/C1=C\c1cccc(Cl)c1,Non-toxic,51%,65%,88 µM,25.2 µM,19 µM,25.2 µM,25.2 µM,25.2 µM,25.2 µM,19 µM,25.2 µM,19 µM,12.6 µM,19 µM,19 µM,50.4 µM,50.4 µM,50.4 µM,25.2 µM,MBC (Micrococcus flavus [21]): 50.4 µM; MBC (Staphylococcus aureus [22]): 50.4 µM; MIC (Escherichia coli [23]): 25.2 µM; MIC (Listeria monocytogenes [24]): 25.2 µM; MIC (Pseudomonas aeruginosa [25]): 25.2 µM; MIC (Micrococcus flavus [26]): 25.2 µM; MIC (Bacillus cereus [27]): 25.2 µM; MIC (Staphylococcus aureus [28]): 25.2 µM
O=C1N/C(=N\c2nc(-c3ccccc3)cs2)S/C1=C\c1ccccc1,Non-toxic,59.3%,67%,66 µM,25.2 µM,19 µM,25.2 µM,25.2 µM,25.2 µM,25.2 µM,19 µM,25.2 µM,19 µM,12.6 µM,19 µM,19 µM,108 µM,108 µM,27 µM,27 µM,MBC (Micrococcus flavus [21]): 27 µM; MBC (Staphylococcus aureus [22]): 108 µM; MIC (Escherichia coli [23]): 54 µM; MIC (Listeria monocytogenes [24]): 27 µM; MIC (Pseudomonas aeruginosa [25]): 27 µM; MIC (Micrococcus flavus [26]): 27 µM; MIC (Bacillus cereus [27]): 6.8 µM; MIC (Staphylococcus aureus [28]): 54 µM
Cc1cnc(/N=C2\NC(=O)/C(=C/c3ccc([N+](=O)[O-])cc3)S2)s1,Non-toxic,55.4%,68%,79 µM,31.5 µM,15.8 µM,31.5 µM,31.5 µM,31.5 µM,31.5 µM,15.8 µM,31.5 µM,15.8 µM,15.8 µM,15.8 µM,15.8 µM,232 µM,116 µM,29 µM,29 µM,MBC (Micrococcus flavus [21]): 29 µM; MBC (Staphylococcus aureus [22]): 232 µM; MIC (Escherichia coli [23]): 116 µM; MIC (Listeria monocytogenes [24]): 29 µM; MIC (Pseudomonas aeruginosa [25]): 29 µM; MIC (Micrococcus flavus [26]): 29 µM; MIC (Bacillus cereus [27]): 29 µM; MIC (Staphylococcus aureus [28]): 116 µM
